Assay results published in PMC4183664 (Journal of the American Chemical Society, 2014).

Assays:
[1] = tested on: SW-480 colon cancer cells; assay: Effect of GLUT1 inhibitors on internalization of BLM-Cy5**; type: cell-based; details: pretreatment with different concentrations of inhibitor, 37 °C, 2 h, then 25 μM dye-labeled conjugate 44; 2 s exposure
Procedure, shortened: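 SW480 cells kept in RPMI 1640 with 10% FBS and 1% pen-strep at 37 °C, 5% CO2. Seeded on glass chamber slides at 5000 cells/well for 48 h. At 70% confluence, rinsed with PBS and switched to phenol-red-free RPMI. Pretreated 2 h at 37 °C with cytochalasin B or phloretin, then 25 μM Cy5-labeled conjugate for 1 h at 37 °C. PBS-washed, fixed 5 min in 4% paraformaldehyde, DAPI-mounted, imaged through Cy5 filter with 40× oil objective; cells counted.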

[2] = tested on: DU145 human prostate cancer cells; assay: MTT cytotoxicity assay; type: cell-based; details: 24 h incubation, four concentrations, 5% DMSO, MTT read at 560 nm
Procedure, shortened: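 DU145 cells grown in log phase in MEM with 10% FBS and 1% pen-strep. Trypsinized, seeded at 5000 cells/well and incubated 24 h. Medium replaced with compound-containing medium (5% DMSO final) for 24 h. MTT solution (5 mg/mL in PBS, pH 7.4) added for 3 h at 37 °C. Crystals dissolved in DMSO; absorbance read at 560 nm, reference 670 nm. Viability = OD560/[OD560(positive control) − OD560(negative control)], with linear fit.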

[3] = tested on: supercoiled pSP64 plasmid DNA; assay: Relaxation of supercoiled pSP64 plasmid DNA by Fe; type: biochemical; details: Fe(II) chelate; pSP64, 50 mM Tris-HCl pH 8.0, 25 °C, 30 min; agarose gel
Procedure, shortened: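 200 ng supercoiled pSP64 treated with freshly prepared Fe2+ (from ferrous ammonium sulfate) plus compound at 2 or 4 μM, in 50 mM Tris-HCl pH 8.0, 25 °C for 30 min. Quenched with glycerol/bromophenol blue loading buffer. Run on 1% agarose gel in 9 mM Tris-borate pH 8.3 with 320 μM Na2EDTA, 96 V for 2 h. Stained 1 h with 0.5 μg/mL ethidium bromide, destained in water, viewed under UV. Cleaved DNA given as percent of total per lane.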

supercoiled DNA = details: relative to BLM; cited from earlier work

Molecule	inhibition of BLM-Cy5** (44) binding/uptake [1]	cytotoxicity toward cultured DU145 cells (cell viability, MTT) [2]	extent of double-strand cleavage of plasmid DNA [3]	double-strand DNA cleavage (supercoiled DNA)	potency of supercoiled DNA relaxation, fold less than for BLM (supercoiled DNA)
O=C(CCc1ccc(O)cc1)c1c(O)cc(O)cc1O [phloretin]	substantial and dose-dependent inhibition	–	–	–	–
bleomycin A5 [BLM A5]	–	the most potent of the derivatives tested	–	–	–
deglycobleomycin A5 [deglycoBLM A5]	–	cytotoxic to DU145 cells but much less so than BLM A5	minimal double-strand cleavage of plasmid DNA	much less double-strand cleavage is apparent	2–3 fold
C=C1[C@@H](C)[C@H]2[C@H](Cc3ccccc3)NC(=O)[C@]23OC(=O)/C=C/[C@H](O)CCC[C@@H](C)C/C=C/[C@H]3[C@@H]1O [cytochalasin B]	substantial and dose-dependent inhibition	–	–	–	–
